ChEMBL document CHEMBL1781949, “Veraguamides A-G, cyclic hexadepsipeptides from a dolastatin 16-producing cyanobacterium Symploca cf. hydnoides from Guam” (J Nat Prod, 2011)
Numbered stars: 1 amine (or outer) side, 2 acyl side, 3 side chain; on linkers, the order of the positions; unused ones are H or OH. Square brackets hold non-standard residues; d marks the D form. Peptide text beside a SMILES is read from it. X1 = CC(Cc1ccccc1)C(N[*:1])C(=O)[*:2]; X2 = CC(C)C(N[*:1])C(C)C(=O)[*:2]; dNMeV = CN[C@@H](C(=O)O)C(C)C; dHiv = CC(C)[C@@H](O)C(=O)O; Lac = C[C@H](O)C(=O)O

Legend:
HT-29 = assay: Cytotoxicity against human HT-29 cells after 48 hrs by MTT assay; format: functional, cell-based; conditions: HT-29, 48 h
Procedure, shortened: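 HT29 colorectal adenocarcinoma cells grown in DMEM with 10% FBS at 37 °C and 5% CO2. Cells seeded at 12,500 per well and treated with a range of concentrations 24 h after seeding. Paclitaxel positive control and DMSO solvent control. 48 h exposure, then MTT read-out. IC50 fitted from duplicate experiments.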

HeLa = assay: Cytotoxicity against human HeLa cells after 48 hrs by MTT assay; format: functional, cell-based
Procedure, shortened: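 HeLa cervical carcinoma cells grown in DMEM with 10% FBS at 37 °C and 5% CO2. Cells seeded at 3,000 per well and dosed at varying concentrations 24 h later. Paclitaxel positive control and DMSO solvent control. Incubated 48 h more before MTT measurement of viability. IC50 fitted from duplicate experiments.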

SMILES | IC50 (HT-29) [µM] | IC50 (HeLa) [µM]
CC(C)C1NC(=O)[C@@H]2CCCN2C(=O)C(C(C)Cc2ccccc2)NC(=O)[C@@H]2CCCN2C(=O)[C@@H](C(C)C)N(C)C(=O)[C@@H](C(C)C)OC(=O)[C@@H]2CCCN2C(=O)[C@H](C)OC(=O)C1C (stereo partly specified) [DOLASTATIN 16] (cyclo([Lac]P[dHiv][dNMeV]P[X1]P[X2])) | 78 | 58
CC(=O)O[C@H]1C(=O)[C@@]2(C)[C@H]([C@H](OC(=O)c3ccccc3)[C@]3(O)C[C@H](OC(=O)[C@H](O)[C@@H](NC(=O)c4ccccc4)c4ccccc4)C(C)=C1C3(C)C)[C@]1(OC(C)=O)CO[C@@H]1C[C@@H]2O [PACLITAXEL] | 0.003 | 0.0026
C#CCCC[C@H]1OC(=O)[C@H](C(C)C)N(C)C(=O)[C@@H]2CCCN2C(=O)[C@H]([C@@H](C)CC)OC(=O)[C@H](C(C)C)N(C)C(=O)[C@H](C(C)C)NC(=O)[C@H]1C [VERAGUAMIDE C] | – | 6.1
C#CCCC[C@H]1OC(=O)[C@H](C(C)C)N(C)C(=O)[C@@H]2CCCN2C(=O)[C@H](Cc2ccccc2)OC(=O)[C@H](C(C)C)N(C)C(=O)[C@H](C(C)C)NC(=O)[C@H]1C [VERAGUAMIDE F] | – | 49
